Compound activity (PubChem)
Most compounds without a hit are left out; they make up all but 3.5% or so of the library.
MrgX1 PAM: positive allosteric modulators of MrgX1, primary screen, HEK293 cells, Fluo-4 calcium flux; FDSS; stronger effect = higher value; B-score at 10 µM; hit rate 0.63% among 310,000;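 active = plate-corrected calcium response at least 3 library SD above typical, normal starting fluorescence, not activating the receptor alone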;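 note: compound read alongside a low EC10 to EC30 dose of BAM8-22 agonist; peak minus trough fluorescence over baseline measured at the second addition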
Target sequence (Q96LB2 whole entry, looked up): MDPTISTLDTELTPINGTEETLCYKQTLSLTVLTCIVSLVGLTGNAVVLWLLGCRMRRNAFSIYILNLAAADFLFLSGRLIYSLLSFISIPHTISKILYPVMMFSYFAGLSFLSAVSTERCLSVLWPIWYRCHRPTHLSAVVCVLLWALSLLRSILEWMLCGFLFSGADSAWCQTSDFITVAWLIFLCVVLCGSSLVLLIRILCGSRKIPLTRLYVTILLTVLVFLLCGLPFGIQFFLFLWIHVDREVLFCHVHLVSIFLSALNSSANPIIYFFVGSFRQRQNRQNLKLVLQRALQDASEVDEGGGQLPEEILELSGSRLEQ
RGS4 block: RGS4 inhibitors, primary screen, cell-based, HEK293 M3R inducible RGS4, calcium flux; Regulator of G-protein signaling 4 (Homo sapiens), P49798; Fluo-4 calcium flux; stronger effect = higher value; triggered by carbachol at its EC20; B-score at 10 µM; hit rate 0.45% among 310,000; AID 463165, 2010;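 active = B-score, a plate-corrected calcium signal, over three deviations above library mean, with baseline fluorescence within five deviations of library mean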;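 note: RGS4 expression induced by doxycycline in cells with stable M3 receptor; B-score is computed from the integrated fluorescence ratio over baseline after carbachol; higher B-score means a larger calcium signal and so more RGS4 inhibition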
Target sequence (P49798 whole entry, looked up): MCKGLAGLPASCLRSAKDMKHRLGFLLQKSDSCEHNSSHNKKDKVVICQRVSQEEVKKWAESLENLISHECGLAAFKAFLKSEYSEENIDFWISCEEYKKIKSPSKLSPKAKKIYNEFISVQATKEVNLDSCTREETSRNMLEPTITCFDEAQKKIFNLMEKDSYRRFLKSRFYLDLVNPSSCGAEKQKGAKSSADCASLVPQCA
MrgX1 antag: antagonists of human MrgX1 receptor, primary screen, HEK293 cells, Fluo-4 calcium flux | hit rate 1.3% among 310,000 | Mas-related G-protein coupled receptor member X1 (Homo sapiens), Q96LB2 | BAM8-22 antagonism; stronger effect = lower value | B-score at 10 µM;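 active = calcium-response B-score plate-corrected more than 3 library SD below zero, starting fluorescence within 5 deviations, no agonist response on first addition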;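 note: peak minus trough fluorescence over baseline after final BAM8-22 challenge near maximal dose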
RGS4 act: RGS4 potentiators or activators, primary screen, cell-based, HEK293 M3R inducible RGS4, calcium flux. carbachol calcium flux Fluo4; stronger effect = lower value. B-score at 10 µM. hit rate 0.92% among 310,000. AID 463111, 2010;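 active = B-score of the integrated calcium signal more than 4 SD below the library mean, with starting fluorescence not abnormally high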;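 note: negative B-score means reduced calcium response which marks RGS4 activation or potentiation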
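Assay system: HEK293 FlpIn-TREx cells, stable M3R, doxycycline-inducible RGS4 / Probe or stimulus: carbachol, ECmax concentration / Times: overnight RGS4 induction, 30 min dye load 37 °C, 20 min compound RT / Signal: kinetic calcium fluorescence imaging with Fluo4-AM dye, 2 µM / Measure: Agonist-evoked peak-minus-minimum fluorescence over baseline, integrated ratio, B score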
MrgX1 ag: agonists of human MrgX1 receptor, primary screen, HEK293 cells, Fluo-4 calcium flux; B-score at 10 µM; hit rate 0.44% among 310,000; Fluo-4 calcium fluorescence, agonist mode; stronger effect = higher value;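 active = calcium response B-score plate-corrected fluorescence ratio at least 3 library SD, with starting fluorescence B-score inside 5 SD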
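Test system: Stable human MrgX1 HEK293 cell line | Schedule: Overnight plating before 1 h dye loading | Read-out basis: Baseline-normalised fluorescence change ratio, B-scored | Detection: Kinetic calcium dye fluorescence, Fluo-4 NW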
RGS4 block valid: enhanced carbachol calcium response, M3R/RGS4 cells, RGS4 inhibitor project, cell-based, validation screen, HEK293 M3R/RGS4, calcium flux. shares compounds with RGS4 block. carbachol calcium Fluo-4 fluorescence; carbachol added at its EC20; 0 = buffer wells, 100 = carbachol control. calcium response, % at 10 µM. hit rate 65% among 1,700. AID 492999, 2010;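 active = duplicate-averaged calcium response above the buffer-only control mean plus 5 SD of those controls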;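 note: integrated fluorescence ratio F max minus min over baseline F0; higher response in RGS4-induced cells means RGS4 inhibition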
M3R Ca ctr: carbachol calcium response in non-induced M3R cells, confirmation, counter-screen for RGS4 inhibitor project, cell-based, HEK293 M3R; shares compounds with RGS4 block; carbachol calcium Fluo-4; submaximal (EC20) carbachol stimulus; buffer wells 0%, carbachol control wells 100%; activity (percent), % at 10 µM; hit rate 20% among 1,900; call rule not given here;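 note: RGS4 induction absent so cells express M3R without RGS4; higher means more calcium signal and flags a non-specific hit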
M3R basal Ca ctr: second RGS4 inhibitor counter-screen in uninduced cells lacking carbachol. HEK293 M3R/RGS4 non-induced, Fluo-4 calcium, no carbachol; normalised: buffer wells 0%, carbachol wells 100%. hit rate 22% among 1,900. shares compounds with RGS4 block. AID 493001. calcium response (agonist-mode artifact), % at 10 µM;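 active = duplicate-averaged calcium rise in uninduced cells above buffer wells' mean plus 5 SD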
Active calls of the source: *; i = inactive; / = not tested or not shown.

SMILES	MrgX1 PAM	RGS4 block	MrgX1 antag	RGS4 act	MrgX1 ag	RGS4 block valid	M3R Ca ctr	M3R basal Ca ctr
Cc1cccc(NC(=O)CC(=O)Nc2cccc(C)c2)c1	i	i	i	i	i	/	/	/
Nc1c(C(=O)c2ccc(Cl)cc2)sc2c1c(=O)[nH]c(=O)n2-c1ccccc1	i	5.2*	i	i	i	38%*	i	26%*
CCCC(=O)N(C1CC(C)C(C#N)(C#N)C1(C#N)C#N)N(C)C (centres undefined)	i	7.7*	i	i	i	30%*	i	22%*
CC/C(CC(C)(C)c1ccccc1)=N\O	i	i	i	i	i	/	/	/
CC1CCN(c2c(NCC3CCC(C(=O)NCc4ccccc4)CC3)c(=O)c2=O)CC1 (centres undefined)	i	i	i	i	i	/	i	i
Cc1[nH]c(=O)c(C#N)c(C)c1CCC(=O)Nc1cc(S(C)(=O)=O)ccc1Cl	i	i	i	i	i	/	/	/
CSCCC(NC(=O)c1ccccc1Br)C(=O)NCC(c1ccco1)N1CCCCC1 (centres undefined)	i	i	i	i	i	/	/	/
Cc1ccc(OCC(O)CN2C(=O)NC(C)(C)C2=O)c(C)c1 (centres undefined)	i	i	i	i	i	/	/	/
Cc1noc(NS(=O)(=O)c2ccc(NC(=O)c3ccc(N4C(=O)c5ccccc5C4=O)cc3)cc2)c1C	i	i	i	i	i	/	/	/
CCCCC1=CC2=C(c3ccco3)C(=O)C(C)(OC(=O)c3ccc(OC)cc3)C(=O)C2=CN1C1CC1 (centres undefined)	i	9.3*	i	i	i	5.5%*	i	i
Cc1cc(C)n2nc(-c3ccccc3)c(-c3ccccc3)c2n1	i	i	i	i	i	/	/	/
CCOc1ccc(S(=O)(=O)N(CC(=O)NCc2ccncc2)c2ccc(C)cc2)cc1	i	i	i	i	i	/	/	/
Cc1cc(N)n2nc(C)c(-c3ccc(Cl)cc3)c2n1	i	7.8*	i	i	i	10%*	i	i
CCOc1ccccc1NC(=O)c1cccc(NC(=O)CC(c2ccccc2)c2ccccc2)c1	i	11*	i	i	i	30%*	36%*	16%*
COC(=O)c1ccccc1NC(=O)CN1CCc2ccccc2C1	i	i	i	i	i	/	/	/
O=c1c2ccccc2nc2c3ccccc3c(NCc3ccco3)nn12	i	4.9*	i	i	i	i	i	i
COC(=O)C(C)Sc1nc2c(c(=O)[nH]c(=O)n2C)n1CCC(C)C (centres undefined)	i	5.7*	i	i	i	26%*	56%*	i
O=C(OCn1ncc(Br)c(Br)c1=O)c1ccc(F)cc1	i	13*	i	i	i	24%*	i	i
CC(=O)Nc1ccc(S(=O)(=O)N(C#N)c2nc(C)cc(C)n2)cc1	i	i	i	i	i	/	/	/
CCN(CC)CCCn1c(=S)[nH]c2cc(OC)c(OC)cc2c1=O	i	i	i	i	i	/	/	/
COc1cc(OC)c(C2N(C)c3ccccc3N2C)cc1OC	i	i	i	i	i	/	/	/
CC(C)(CN1CCN(C(c2ccccc2)c2ccccc2)CC1)NS(=O)(=O)c1ccccc1	i	i	i	i	i	/	/	/
CCOCCCNC(=O)/C(C#N)=C/c1cc(OC)c(O)c([N+](=O)[O-])c1	i	i	i	i	i	/	/	/
c1cc(CNC23CC4CC(CC(C4)C2)C3)ccn1	i	i	i	i	i	/	/	/
CC(C)(CC(=O)O)CC(=O)N1CCN(c2cc(C(F)(F)F)nc3ccccc23)CC1	i	5*	i	i	i	i	i	i
SMILES	MrgX1 PAM	RGS4 block	MrgX1 antag	RGS4 act	MrgX1 ag	RGS4 block valid	M3R Ca ctr	M3R basal Ca ctr
Cc1ccc(-n2nc3c(=O)n(CC(=O)NCc4ccccc4)nc(C)c3c2C)cc1	i	i	i	i	i	i	i	i
O=[n+]1cc(-c2cccc3ccccc23)n([O-])c2c1CCC2	i	4.9*	i	i	i	i	i	i
COc1cc(OC)c(OC)cc1CNC(=O)CCN1C(=O)c2cccc([N+](=O)[O-])c2C1=O	i	i	i	i	i	/	/	/
CCCCC(=O)Oc1c(S(=O)(=O)c2ccccc2)c(C)nn1C(C)(C)C	i	i	i	i	i	/	/	/
CCN(CC)S(=O)(=O)c1ccc(N2CCOCC2)c(NC(=O)C2=COCCO2)c1	i	i	i	i	i	/	/	/
COc1ccc(CCNCC(O)Cn2c3ccccc3c3ccccc32)cc1OC (centres undefined)	i	17*	i	i	i	62%*	i	14%*
O=C1Nc2ccc(S(=O)(=O)N3CCCC3C(=O)O)c3cccc1c23 (centres undefined)	i	5.5*	i	i	i	i	i	i
Cc1ccc(Nc2nc(N)c3ccccc3n2)cc1Cl	i	7.3*	i	i	i	9.5%*	i	i
CCOc1ccccc1CNC(=O)c1cc2oc3ccccc3c2n1C	i	i	i	i	i	/	/	/
O=C(CSc1nnc(-c2ccccc2Cl)o1)N1CCCC1	i	i	i	i	i	/	/	/
COc1cccc(C(=O)Nc2ccccc2F)c1	i	i	i	i	i	/	/	/
CS(=O)(=O)Nc1nc2ccccc2[nH]1	i	i	i	i	i	/	/	/
Cc1noc(NS(=O)(=O)c2ccc(N/C=C\C(=O)c3ccc(Br)cc3)cc2)c1C	i	6.7*	i	i	i	14%*	i	i
CCCC(=O)C1=C(O)C(C(=O)OC)C(C)(C)CC1=Nc1ccccc1 (centres undefined)	i	i	i	i	i	/	/	/
Cc1noc(C)c1C(=O)N1CCN(S(=O)(=O)c2cccc(Cl)c2Cl)CC1	i	i	i	i	i	/	/	/
